Test results taken from EPA's CvTdb concentration-time database.
Several values for one entry are separate records, joined by “and”; a condition that tells them apart may be missing. Equal entries are not always repeated.

Experiments:
[1] = system: mouse; assay: concentration in lung after dosing; details: dosed: dichloromethane, iv, male, B6C3F1
Summary of the method: (§1)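 Data points giving concentration or amount against time came from published in vivo toxicokinetic studies and from two structured collections. PubMed searching, classifier screening and manual review located the studies. Most points were digitised from plot screenshots using WebPlotDigitizer, the rest were copied from tables, and all keep their reported units.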

[2] = system: mouse; assay: concentration in body after dosing; details: dosed: dichloromethane, iv, male, B6C3F1
Summary of the method: as §1

[3] = system: mouse; assay: concentration in liver after dosing; details: dosed: dichloromethane, iv, male, B6C3F1
Summary of the method: as §1

[4] = system: mouse; assay: concentration in kidney after dosing; details: dosed: dichloromethane, iv, male, B6C3F1
Summary of the method: as §1

[5] = system: human; assay: concentration in blood after dosing; negative times count back from the end of exposure; details: dosed: dichloromethane, inhalation, duration: 6 hr, male
Summary of the method: as §1

[6] = system: human; assay: concentration in expired air after dosing; negative times count back from the end of exposure; details: dosed: dichloromethane, inhalation, duration: 6 hr, male
Summary of the method: as §1

[7] = system: human; assay: concentration in blood after dosing; details: dosed: chlorobenzene, 10 ppm, inhalation, duration: 8 hr
Summary of the method: as §1

[8] = system: frog; assay: concentration in embryo medium after dosing; details: dosed: musk moskene, 400 ug/L embryo medium, dermal, duration: 10 days, xenopus laevis
Summary of the method: as §1

[9] = system: rabbit; assay: concentration in blood after dosing; details: dosed: hexachlorocyclohexane, 25 mg/kg, oral, female
Summary of the method: as §1

ClCCl [dichloromethane]
Details	concentration in blood [ng/mL]	concentration in body [µg/g]	concentration in expired air [ppm]	concentration in kidney [µg/g]	concentration in liver [µg/g]	concentration in lung [µg/g]
[1], 1 h, 10 mg/kg	–	–	–	–	–	4.11
[1], 1 h, 50 mg/kg	–	–	–	–	–	2.96
[1], 3 h, 10 mg/kg	–	–	–	–	–	2.56
[1], 3 h, 50 mg/kg	–	–	–	–	–	1.54
[1], 4 h, 10 mg/kg	–	–	–	–	–	1.29
[1], 4 h, 50 mg/kg	–	–	–	–	–	1.23
[1], 20 min, 10 mg/kg	–	–	–	–	–	1.71
[1], 20 min, 50 mg/kg	–	–	–	–	–	6.19
[1], 40 min, 10 mg/kg	–	–	–	–	–	3.57
[1], 40 min, 50 mg/kg	–	–	–	–	–	3.98
[2], 1 h, 10 mg/kg	–	0.14	–	–	–	–
[2], 1 h, 50 mg/kg	–	0.14	–	–	–	–
[2], 3 h, 50 mg/kg	–	0.028	–	–	–	–
[2], 4 h, 50 mg/kg	–	0.018	–	–	–	–
[2], 20 min, 10 mg/kg	–	1.3	–	–	–	–
[2], 20 min, 50 mg/kg	–	1.16	–	–	–	–
[2], 40 min, 10 mg/kg	–	0.076	–	–	–	–
[2], 40 min, 50 mg/kg	–	0.076	–	–	–	–
[3], 1 h, 10 mg/kg	–	–	–	–	4.11	–
[3], 1 h, 50 mg/kg	–	–	–	–	15.4	–
[3], 3 h, 10 mg/kg	–	–	–	–	2.56	–
[3], 3 h, 50 mg/kg	–	–	–	–	7.81	–
[3], 4 h, 10 mg/kg	–	–	–	–	1.29	–
[3], 4 h, 50 mg/kg	–	–	–	–	7.12	–
[3], 20 min, 10 mg/kg	–	–	–	–	3.45	–
[3], 20 min, 50 mg/kg	–	–	–	–	21.6	–
[3], 40 min, 10 mg/kg	–	–	–	–	3.57	–
[3], 40 min, 50 mg/kg	–	–	–	–	15.9	–
[4], 1 h, 10 mg/kg	–	–	–	1.99	–	–
[4], 1 h, 50 mg/kg	–	–	–	3.82	–	–
[4], 3 h, 10 mg/kg	–	–	–	1.31	–	–
[4], 3 h, 50 mg/kg	–	–	–	2.17	–	–
[4], 4 h, 10 mg/kg	–	–	–	0.78	–	–
[4], 4 h, 50 mg/kg	–	–	–	1.74	–	–
[4], 20 min, 10 mg/kg	–	–	–	1.86	–	–
[4], 20 min, 50 mg/kg	–	–	–	3.7	–	–
[4], 40 min, 10 mg/kg	–	–	–	1.56	–	–
[4], 40 min, 50 mg/kg	–	–	–	5.31	–	–
[5], 1 h, 100 ppm	150	–	–	–	–	–
[5], 1 h, 350 ppm	910	–	–	–	–	–
[5], 6 h, 100 ppm	62	–	–	–	–	–
[5], 6 h, 350 ppm	340	–	–	–	–	–
[5], 16 h, 100 ppm	12	–	–	–	–	–
[5], 16 h, 350 ppm	77	–	–	–	–	–
[5], 24 h, 350 ppm	36	–	–	–	–	–
[6], 0.083 h, 100 ppm	–	–	12.1	–	–	–
[6], 0.083 h, 350 ppm	–	–	81.3	–	–	–
[6], 0.25 h, 100 ppm	–	–	8.5	–	–	–
[6], 0.25 h, 350 ppm	–	–	58.9	–	–	–
[6], 0.5 h, 100 ppm	–	–	6.7	–	–	–
[6], 0.5 h, 350 ppm	–	–	38.7	–	–	–
[6], 1 h, 100 ppm	–	–	4.2	–	–	–
[6], 1 h, 350 ppm	–	–	25.1	–	–	–
[6], 1.5 h, 100 ppm	–	–	2.7	–	–	–
[6], 1.5 h, 350 ppm	–	–	17.7	–	–	–
[6], 2 h, 100 ppm	–	–	2.6	–	–	–
[6], 2 h, 350 ppm	–	–	14.9	–	–	–
[6], 3 h, 100 ppm	–	–	1.8	–	–	–
[6], 3 h, 350 ppm	–	–	10.3	–	–	–
[6], 4 h, 100 ppm	–	–	1.4	–	–	–
[6], 4 h, 350 ppm	–	–	8.3	–	–	–
[6], 6 h, 350 ppm	–	–	4.5	–	–	–
[6], 8 h, 350 ppm	–	–	3.2	–	–	–
[6], 16 h, 350 ppm	–	–	1.3	–	–	–

during exposure
Details	concentration in blood, 100 ppm [ng/mL]	concentration in blood, 350 ppm [ng/mL]	concentration in expired air, 100 ppm [ppm]	concentration in expired air, 350 ppm [ppm]
[5], -1 h	1050	5860	–	–
[5], -3 h	1110	5920	–	–
[5], -6 h	5	16	–	–
[6], -1 h	–	–	43.3	192
[6], -2 h	–	–	42.8	190
[6], -3 h	–	–	41.8	192
[6], -4 h	–	–	41.2	176
[6], -4.5 h	–	–	40.4	165
[6], -5 h	–	–	39.4	155
[6], -5.5 h	–	–	36.4	141
[6], -5.75 h	–	–	34.6	126
[6], -36 s	–	–	45.7	202

Clc1ccccc1 [chlorobenzene]
[7]
Details	concentration in blood
8.065 h	182 ng/mL
8.199 h	192 ng/mL and 167 ng/mL and 100 ng/mL
8.252 h	145 ng/mL
8.284 h	200 ng/mL
8.434 h	120 ng/mL
8.451 h	158 ng/mL
8.532 h	65.3 ng/mL
8.536 h	158 ng/mL and 140 ng/mL
8.617 h	112 ng/mL
8.633 h	109 ng/mL
8.82 h	107 ng/mL
8.872 h	128 ng/mL and 140 ng/mL and 51.8 ng/mL
9.018 h	102 ng/mL
9.124 h	119 ng/mL
9.201 h	49.6 ng/mL and 92.9 ng/mL
9.205 h	119 ng/mL
9.387 h	98.1 ng/mL
9.533 h	78.8 ng/mL and 44.2 ng/mL
9.537 h	108 ng/mL
9.582 h	100 ng/mL
9.87 h	96 ng/mL and 69.7 ng/mL and 42.1 ng/mL
10.2 h	40.5 ng/mL and 77.5 ng/mL and 91.3 ng/mL
10.53 h	50.2 ng/mL and 63.4 ng/mL and 71.5 ng/mL
10.86 h	41.7 ng/mL
10.87 h	58.7 ng/mL and 66.2 ng/mL
11.2 h	60.9 ng/mL

Cc1c([N+](=O)[O-])cc2c(c1[N+](=O)[O-])C(C)(C)CC2(C)C [musk moskene]
[8]
Details	concentration in embryo medium [ng/mL]
0.1638 h	353
0.2136 h	293
0.2621 h	670
95.89 h	46.5
168.63 h	226
240 h	175
240.21 h	290
240.24 h	222

ClC1C(Cl)C(Cl)C(Cl)C(Cl)C1Cl (centres undefined) [hexachlorocyclohexane]
[9]
Details	concentration in blood [ng/mL]
168 h	9220
336 h	12300
504 h	18400
672 h	24600
840 h	33800
1008 h	39900
1176 h	46100
1344 h	52200
1512 h	58400
1680 h	64500
1848 h	70700
2016 h	86000
